Data: ChEMBL document CHEMBL3414506 (J Med Chem, 2015)

How the values were obtained:
[1] = molecular target: T1, Steroid 17-alpha-hydroxylase/17,20 lyase (Homo sapiens, UniProt P05093); assay: Inhibition of human CYP17 expressed in Escherichia coli
T1 sequence (P05093 whole entry): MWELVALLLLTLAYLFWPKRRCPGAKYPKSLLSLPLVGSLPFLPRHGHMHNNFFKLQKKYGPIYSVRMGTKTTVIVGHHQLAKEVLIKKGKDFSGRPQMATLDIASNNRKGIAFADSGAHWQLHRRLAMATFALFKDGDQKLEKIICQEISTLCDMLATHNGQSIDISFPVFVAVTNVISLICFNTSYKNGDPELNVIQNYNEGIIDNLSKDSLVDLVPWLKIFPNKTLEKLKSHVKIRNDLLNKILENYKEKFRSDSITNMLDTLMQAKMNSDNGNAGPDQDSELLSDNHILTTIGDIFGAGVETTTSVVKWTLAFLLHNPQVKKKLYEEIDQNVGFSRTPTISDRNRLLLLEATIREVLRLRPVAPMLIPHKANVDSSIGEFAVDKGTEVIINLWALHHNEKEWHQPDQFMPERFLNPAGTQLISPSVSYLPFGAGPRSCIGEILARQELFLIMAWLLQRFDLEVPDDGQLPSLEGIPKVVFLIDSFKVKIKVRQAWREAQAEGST
Method in brief: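 Whole-cell assay: intact Escherichia coli cells expressing human CYP17 used as the enzyme source; inhibition expressed as IC50.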

Plasma [2] = assay: Retention time in mouse plasma by reverse phase HPLC method; type: ADME, cell-free
Method in brief: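 Mouse plasma from male SCID mice dosed s.c. at 50 or 100 mg/kg, analysed by validated reverse-phase HPLC with an internal standard. Analyte resolved from the internal standard, a metabolite and endogenous plasma components. Calibration linear; inter- and intra-assay variability under 10%; detection limit 100 ng/mL.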

[3] = molecular target: T1, Steroid 17-alpha-hydroxylase/17,20 lyase; assay: Inhibition of human CYP17 up to 10 uM using 17alpha-hydroxypregnenolone substrate relative to control
Method in brief: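 CYP17 assay with 17α-hydroxypregnenolone substrate at 10 μM (Km 560 nM). Screening used 150 nM inhibitor, tested up to 10 μM. Values are the mean ± SDM of at least two experiments.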

[4] = molecular target: T1, Steroid 17-alpha-hydroxylase/17,20 lyase; assay: Inhibition of human CYP17 using 17alpha-hydroxypregnenolone substrate
[5] = Growth inhibition of human castration-resistant prostate cancer cells; type: functional, cell-based; details: Cancer cell lines
Mus musculus [6] = assay: Volume of distribution in SCID mouse at 100 mg/kg, sc; type: ADME, organism-based; design: dose 100 mg/kg, route subcutaneous; details: in vivo
Method in brief: (§1)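 Male SCID mice were dosed subcutaneously at 50 or 100 mg/kg. Plasma levels were measured by reverse-phase HPLC against an internal standard, with a detection limit of 100 ng/mL and inter- and intra-assay variability under 10%. Parameters were calculated noncompartmentally from the plasma concentration–time profile.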

LAPC4 [7] = assay: Antitumor activity against human LAPC4 cells xenografted in SCID mouse assessed as tumor volume at 0.13 mmol/kg, sc dosed twice daily (reference value: 2410.28 mm3); type: functional
[8] = Mean residence time in SCID mouse at 100 mg/kg, sc; type: ADME, organism-based; design: dose 100 mg/kg, route subcutaneous; details: in vivo; method in brief: as §1
[9] = Cmax in SCID mouse at 100 mg/kg, sc; type: ADME, organism-based; design: dose 100 mg/kg, route subcutaneous; details: in vivo; method in brief: as §1
[10] = Tmax in SCID mouse at 100 mg/kg, sc; type: ADME, organism-based; design: dose 100 mg/kg, route subcutaneous; details: in vivo; method in brief: as §1
Mus musculus [11] = assay: Elimination half life in SCID mouse at 50 mg/kg, sc; type: ADME, organism-based; design: dose 50 mg/kg, route subcutaneous; details: in vivo; method in brief: as §1
Mus musculus [12] = assay: Volume of distribution in SCID mouse at 50 mg/kg, sc; type: ADME, organism-based; design: dose 50 mg/kg, route subcutaneous; details: in vivo; method in brief: as §1
[13] = Mean residence time in SCID mouse at 50 mg/kg, sc; type: ADME, organism-based; design: dose 50 mg/kg, route subcutaneous; details: in vivo; method in brief: as §1
Mus musculus [14] = assay: Drug elimination constant in SCID mouse at 50 mg/kg, sc; type: ADME, organism-based; design: dose 50 mg/kg, route subcutaneous; details: in vivo; method in brief: as §1
LAPC4 [15] = assay: Antitumor activity against human LAPC4 cells xenografted in SCID mouse assessed as reduction in tumor volume at 0.15 mmol/kg, sc dosed twice daily starting 1 day after tumor cell inoculation and measured after 16 weeks of treatment; type: functional
Method in brief: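 3 × 10^7 LAPC-4 cells were injected subcutaneously into the dorsal flank of male SCID mice. From 1 day after inoculation, mice received 0.15 mmol/kg s.c. twice daily, alongside vehicle and castrated groups. The dose was cut by 78.6% for one interval, then resumed. Tumour volume was measured weekly, and percent change was computed after 16 weeks.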

[16] = AUC in SCID mouse at 50 mg/kg, sc; type: ADME, organism-based; design: dose 50 mg/kg, route subcutaneous; details: plasma; method in brief: as §1
Plasma [17] = assay: Drug metabolism in mouse plasma assessed as retention time of metabolite by reverse phase HPLC method; type: ADME, cell-free
Method in brief: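 Mouse plasma was analysed by reverse-phase HPLC after subcutaneous dosing. The parent compound, an internal standard, the metabolite and endogenous components were resolved by retention time.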

[18] = Clearance in SCID mouse at 50 mg/kg, sc; type: ADME, organism-based; design: dose 50 mg/kg, route subcutaneous; details: in vivo; method in brief: as §1
LAPC4 [19] = assay: Antitumor activity against human LAPC4 cells xenografted in SCID mouse with castration assessed as regression of tumor volume at 0.13 mmol/kg, sc dosed twice daily; type: functional
[20] = AUC in SCID mouse at 100 mg/kg, sc; type: ADME, organism-based; design: dose 100 mg/kg, route subcutaneous; details: plasma; method in brief: as §1
[21] = Tmax in SCID mouse at 50 mg/kg, sc; type: ADME, organism-based; design: dose 50 mg/kg, route subcutaneous; details: in vivo; method in brief: as §1
LAPC4 [22] = assay: Antitumor activity against human LAPC4 cells xenografted in SCID mouse assessed as regression of tumor volume at 0.13 mmol/kg, sc dosed twice daily; type: functional
[23] = Cmax in SCID mouse at 50 mg/kg, sc; type: ADME, organism-based; design: dose 50 mg/kg, route subcutaneous; details: in vivo; method in brief: as §1
Mus musculus [24] = assay: Elimination half life in SCID mouse at 100 mg/kg, sc; type: ADME, organism-based; design: dose 100 mg/kg, route subcutaneous; details: in vivo; method in brief: as §1

C[C@]12CC[C@H](O)CC1=CC[C@@H]1[C@@H]2CC[C@]2(C)C(n3ccnc3)=CC[C@@H]12
IC50 [1]: 50 nM | Retention_time (Plasma [2]): 11.5 min

C[C@]12CC[C@H](O)CC1=CC[C@@H]1[C@@H]2CC[C@]2(C)C(n3nccn3)=CC[C@@H]12
inhibition (INH) [3]: Not Active

C[C@]12CC[C@H](O)CC1=CC[C@@H]1[C@@H]2CC[C@]2(C)C(n3ncnn3)=CC[C@@H]12
inhibition (INH) [3]: Not Active

C[C@]12CC[C@H](O)CC1=CC[C@@H]1[C@@H]2CC[C@]2(C)C(n3cnnn3)=CC[C@@H]12
inhibition (INH) [3]: Not Active

C[C@]12CCC(=O)C=C1CC[C@@H]1[C@@H]2CC[C@]2(C)C(n3cncn3)=CC[C@@H]12
IC50 [4]: 55 nM | Ki [4]: 41 nM

CC(O)(CS(=O)(=O)c1ccc(F)cc1)C(=O)Nc1ccc(C#N)c(C(F)(F)F)c1 (centres undefined) [BICALUTAMIDE]
IC50 [5]: 18000 nM

C[C@]12CC[C@H](O)CC1=CC[C@@H]1[C@@H]2CC[C@]2(C)C(n3cnc4ccccc43)=CC[C@@H]12 [GALETERONE]
Vd (Mus musculus [6]): 3.27639 L/kg | Activity (LAPC4 [7]): 6.94 mm3 | IC50 [5]: 2900 nM | MRT [8]: 60.5 min | Cmax [9]: 32200 ng/mL | Tmax [10]: 30 min | beta t1/2 (Mus musculus [11]): 44.17 min | Vd (Mus musculus [12]): 2.09899 L/kg | MRT [13]: 65.4 min | Retention_time (Plasma [2]): 21.6 min | Kel (Mus musculus [14]): 0.942 h⁻¹ | inhibition in vivo at 150 µmol/kg (LAPC4 [15]): 93.8% | AUC [16]: 24000 ng·h/mL | Retention_time (Plasma [17]): 17.3 min | CL/F [18]: 33.1 mL/min/kg | inhibition in vivo at 130 µmol/kg (LAPC4 [19]): 60.7% | AUC [20]: 30200 ng·h/mL | Tmax [21]: 30 min | inhibition in vivo at 130 µmol/kg (LAPC4 [22]): 26.6% | Cmax [23]: 16800 ng/mL | beta t1/2 (Mus musculus [24]): 36.6 min
